Reference: ChEMBL document CHEMBL1134785, “Synthesis and biological evaluation of prostaglandin-F alkylphosphinic acid derivatives as bone anabolic agents for the treatment of osteoporosis” (J Med Chem, 2001)

What was measured:
[1] = Dissociation constant was determined; assay type: physicochemical
[2] = biological target: T1, Prostaglandin F2-alpha receptor (Homo sapiens, UniProt P43088); assay: In vitro binding at FP human prostaglandin receptor using [3H]PGF-2 alpha as radioligand
How it was run: (§1)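 COS-7 cells transiently transfected with hFP plasmid and harvested 48 h later. Membranes from nitrogen cavitation and 100000g spin, taken up at 1 mg protein/mL in TME buffer pH 6.0. Each well held 100 μg membrane, 5 nM [3H]PGF2α and competitor, n=3, 1 h at 23 °C. Bound label collected by GF/B filtration, washed in TME, scintillation counted.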

[3] = biological target: T2, Prostaglandin D2 receptor (Homo sapiens, UniProt Q13258); assay: In vitro binding at DP human prostaglandin receptor using [3H]- PGD-2 as radioligand
T2 sequence (Q13258 whole entry): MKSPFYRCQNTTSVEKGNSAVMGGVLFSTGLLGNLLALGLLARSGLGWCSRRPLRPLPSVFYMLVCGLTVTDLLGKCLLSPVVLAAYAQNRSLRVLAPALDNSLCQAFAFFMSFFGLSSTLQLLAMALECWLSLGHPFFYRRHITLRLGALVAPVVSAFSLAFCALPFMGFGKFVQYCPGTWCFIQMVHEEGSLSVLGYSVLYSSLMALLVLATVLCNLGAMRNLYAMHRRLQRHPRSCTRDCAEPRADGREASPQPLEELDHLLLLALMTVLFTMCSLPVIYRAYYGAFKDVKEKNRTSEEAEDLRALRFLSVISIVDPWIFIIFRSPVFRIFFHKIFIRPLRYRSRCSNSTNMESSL
How it was run: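 hDP stably expressed in HEK-293 cells, collected 4-5 days after seeding. Membranes made by lysis and 100000g spin, then taken up at 1 mg protein/mL in TME buffer at pH 7.4. Competition binding used 5 nM [3H]PGD2, read by filtration and scintillation counting.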

[4] = biological target: T3, Thromboxane A2 receptor (Homo sapiens, UniProt P21731); assay: In vitro binding at TP human prostaglandin receptor using [3H]SQ-29,548 as radioligand
T3 sequence (P21731 whole entry): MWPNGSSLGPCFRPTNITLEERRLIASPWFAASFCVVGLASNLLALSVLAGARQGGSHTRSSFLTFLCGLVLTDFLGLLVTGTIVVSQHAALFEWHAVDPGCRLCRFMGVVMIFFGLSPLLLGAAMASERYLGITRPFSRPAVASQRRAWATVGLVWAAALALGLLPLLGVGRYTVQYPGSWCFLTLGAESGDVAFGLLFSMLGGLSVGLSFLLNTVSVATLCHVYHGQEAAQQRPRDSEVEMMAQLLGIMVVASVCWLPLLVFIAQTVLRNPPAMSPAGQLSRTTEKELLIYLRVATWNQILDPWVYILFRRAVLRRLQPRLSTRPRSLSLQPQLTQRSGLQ
How it was run: (§2)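 Receptors stably expressed in CHO cells, collected 4-5 days after seeding. Membranes made by lysis (Tris, EDTA, protease inhibitors) and 100000g pellet, then resuspended at 1 mg protein/mL in TME. Radioligands at 5 nM: [3H]PGE2 for EP2/EP3/EP4, [3H]Iloprost for IP, [3H]SQ-29548 for TP. Competition binding with filtration and counting.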

[5] = biological target: Prostaglandin E2 receptor EP4 subtype (Homo sapiens, UniProt P35408); assay: In vitro binding at EP4 human prostaglandin receptor using [3H]PGE-2 as radioligand; how it was run: as §2
Chain of Prostaglandin E2 receptor EP4 subtype (P35408 whole entry): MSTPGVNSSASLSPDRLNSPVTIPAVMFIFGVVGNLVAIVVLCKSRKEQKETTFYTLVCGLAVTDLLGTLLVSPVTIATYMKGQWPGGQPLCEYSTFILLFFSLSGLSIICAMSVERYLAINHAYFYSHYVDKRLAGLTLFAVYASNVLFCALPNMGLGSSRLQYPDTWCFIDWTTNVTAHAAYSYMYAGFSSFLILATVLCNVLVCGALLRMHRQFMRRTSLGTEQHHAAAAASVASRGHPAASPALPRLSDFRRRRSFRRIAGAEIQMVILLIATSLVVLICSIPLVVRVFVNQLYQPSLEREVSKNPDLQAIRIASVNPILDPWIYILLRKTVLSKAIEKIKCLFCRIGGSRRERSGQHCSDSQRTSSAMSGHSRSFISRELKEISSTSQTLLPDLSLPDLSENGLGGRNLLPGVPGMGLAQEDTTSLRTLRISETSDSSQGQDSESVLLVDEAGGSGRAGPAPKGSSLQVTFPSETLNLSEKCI

[6] = biological target: T4, Prostaglandin E2 receptor EP1 subtype (Homo sapiens, UniProt P34995); assay: In vitro binding at EP1 human prostaglandin receptor using [3H]PGE-2 as radioligand
T4 sequence (P34995 whole entry): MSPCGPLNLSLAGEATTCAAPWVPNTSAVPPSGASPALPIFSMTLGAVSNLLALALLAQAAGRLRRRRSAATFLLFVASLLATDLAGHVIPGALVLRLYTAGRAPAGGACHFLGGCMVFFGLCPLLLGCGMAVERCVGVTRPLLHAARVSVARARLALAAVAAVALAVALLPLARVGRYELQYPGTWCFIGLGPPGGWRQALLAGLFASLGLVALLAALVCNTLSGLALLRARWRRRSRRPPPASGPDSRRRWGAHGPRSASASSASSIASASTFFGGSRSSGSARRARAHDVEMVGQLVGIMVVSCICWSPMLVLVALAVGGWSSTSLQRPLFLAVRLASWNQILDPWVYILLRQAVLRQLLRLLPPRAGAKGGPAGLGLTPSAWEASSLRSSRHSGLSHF
How it was run: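 hEP1 transiently expressed in COS-7 cells by the hFP transfection and membrane protocol, with membranes in TME buffer pH 6.0. Competition binding used 5 nM [3H]PGE2, 1 h at 23 °C, filtration and scintillation counting.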

[7] = biological target: T5, Prostaglandin E2 receptor EP3 subtype (Homo sapiens, UniProt P43115); assay: In vitro binding at EP3 human prostaglandin receptor using [3H]PGE-2 as radioligand; how it was run: as §2
T5 sequence (P43115 whole entry): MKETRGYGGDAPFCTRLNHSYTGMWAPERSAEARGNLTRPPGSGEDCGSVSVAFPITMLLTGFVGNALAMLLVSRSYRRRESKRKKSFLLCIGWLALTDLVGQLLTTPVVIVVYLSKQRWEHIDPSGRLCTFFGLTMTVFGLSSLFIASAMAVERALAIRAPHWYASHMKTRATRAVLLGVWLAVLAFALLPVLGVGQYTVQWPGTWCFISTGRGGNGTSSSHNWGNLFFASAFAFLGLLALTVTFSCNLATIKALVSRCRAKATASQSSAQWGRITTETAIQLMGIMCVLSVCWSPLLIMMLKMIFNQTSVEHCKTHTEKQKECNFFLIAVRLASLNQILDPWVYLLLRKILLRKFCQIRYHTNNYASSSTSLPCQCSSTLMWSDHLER

[8] = biological target: Prostacyclin receptor (Homo sapiens, UniProt P43119); assay: In vitro binding at prostanoid IP receptor using [3H]iloprost as radioligand; how it was run: as §2
Chain of Prostacyclin receptor (P43119 whole entry): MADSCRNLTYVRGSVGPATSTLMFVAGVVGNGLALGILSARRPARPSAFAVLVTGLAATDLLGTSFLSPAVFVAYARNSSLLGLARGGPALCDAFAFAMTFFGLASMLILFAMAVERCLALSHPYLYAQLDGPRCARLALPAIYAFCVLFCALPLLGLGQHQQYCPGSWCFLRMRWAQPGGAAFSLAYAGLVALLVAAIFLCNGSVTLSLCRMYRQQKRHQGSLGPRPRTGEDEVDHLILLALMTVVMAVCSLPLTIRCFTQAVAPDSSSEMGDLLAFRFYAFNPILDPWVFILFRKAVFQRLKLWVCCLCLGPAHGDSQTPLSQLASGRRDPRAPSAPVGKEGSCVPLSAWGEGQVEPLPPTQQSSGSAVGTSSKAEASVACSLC

[9] = biological target: Prostaglandin E2 receptor EP2 subtype (Homo sapiens, UniProt P43116); assay: In vitro binding at EP2 human prostaglandin receptor using [3H]PGE-2 as radioligand; how it was run: as §2
Chain of Prostaglandin E2 receptor EP2 subtype (P43116 whole entry): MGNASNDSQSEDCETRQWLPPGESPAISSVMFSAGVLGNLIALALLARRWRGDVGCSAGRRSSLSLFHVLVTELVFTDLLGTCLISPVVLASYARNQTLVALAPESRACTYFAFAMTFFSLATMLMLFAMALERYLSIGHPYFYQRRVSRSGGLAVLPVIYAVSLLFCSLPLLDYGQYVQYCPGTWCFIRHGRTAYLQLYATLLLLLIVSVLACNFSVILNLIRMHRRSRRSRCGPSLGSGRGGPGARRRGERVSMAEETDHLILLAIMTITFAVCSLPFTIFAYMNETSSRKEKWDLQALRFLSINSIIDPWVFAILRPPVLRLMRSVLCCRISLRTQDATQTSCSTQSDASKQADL

[10] = biological target: T3, Thromboxane A2 receptor; assay: Functional activity in RAT-1 cells, transiently transfected with human prostaglandin TP receptor; assay type: cell-based
How it was run: (§3)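 RAT-1 cells transiently transfected with the human receptor, carrying a stably transfected, constitutively expressed β-galactosidase reporter gene. EC50 read after timed hydrolysis of a galactosidase pseudosubstrate.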

[11] = biological target: T5, Prostaglandin E2 receptor EP3 subtype; assay: Functional activity in RAT-1 cells, transiently transfected with human prostaglandin EP3 receptor; assay type: cell-based; how it was run: as §3
[12] = biological target: T4, Prostaglandin E2 receptor EP1 subtype; assay: Functional activity in RAT-1 cells, transiently transfected with human prostaglandin EP1 receptor; assay type: cell-based; how it was run: as §3
[13] = biological target: T1, Prostaglandin F2-alpha receptor; assay: In vitro binding at FP human prostaglandin receptor using [3H]- PGF-2 alpha as radioligand; how it was run: as §1
[14] = system: Rattus norvegicus; assay: Mineral apposition measured Histomorphometrically after a dose of 3 ug/kg in proximal tibial metaphysis
[15] = system: Rattus norvegicus; assay: Mineralizing apposition measured Histomorphometrically after a dose of 250 ug/kg in Tibial Diaphysis; assay type: functional
[16] = system: Rattus norvegicus; assay: Bone Formation rate/tissue vol measured Histomorphometrically after a does of 250 ug/kg in proximal tibial metaphysis; assay type: functional
[17] = system: Rattus norvegicus; assay: Endosteal mineralizing surface measured Histomorphometrically after a does of 250 ug/kg in Tibial Diaphysis; assay type: functional
[18] = system: Rattus norvegicus; assay: Mineral apposition measured Histomorphometrically after a dose of 250 ug/kg in proximal tibial metaphysis; assay type: functional
[19] = system: Rattus norvegicus; assay: Trabecular no measured Histomorphometrically after a dose of 250 ug/kg in proximal tibial metaphysis; assay type: functional, Trabecula
[20] = system: Rattus norvegicus; assay: Periosteal mineralizing surface measured Histomorphometrically after a does of 250 ug/kg in Tibial Diaphysis; assay type: functional
[21] = system: Rattus norvegicus; assay: Bone Volume /Tissue Volume (%)measured Histomorphometrically after a dose of 250 ug/kg in proximal tibial metaphysis; assay type: functional
[22] = system: Rattus norvegicus; assay: Directly measured thickness measured using micro Computed Tomography(CT) after a dose of 250 ug/kg in Vertebral Bone; assay type: functional
[23] = system: Rattus norvegicus; assay: Endosteal eroded surface measured Histomorphometrically after a dose of 250 ug/kg in Tibial Diaphysis; assay type: functional
[24] = system: Rattus norvegicus; assay: Bone Volume /Tissue Volume (%)measured using micro Computed Tomography(CT) after a dose of 250 ug/kg in Vertebral Bone; assay type: functional
[25] = system: Rattus norvegicus; assay: Trabecular thickness measured Histomorphometrically after a dose of 250 ug/kg in proximal tibial metaphysis; assay type: functional, Trabecula
[26] = system: Rattus norvegicus; assay: Tissue area measured Histomorphometrically after a dose of 250 ug/kg in Tibial Diaphysis; assay type: functional
[27] = system: Rattus norvegicus; assay: Marrow area measured Histomorphometrically after a dose of 250 ug/kg in Tibial Diaphysis; assay type: functional
[28] = system: Rattus norvegicus; assay: Mineral surface/bone surface measured Histomorphometrically after a dose of 250 ug/kg in proximal tibial metaphysis; assay type: functional
[29] = system: Rattus norvegicus; assay: Connectivity density measured using micro Computed Tomography(CT) after a dose of 250 ug/kg in Vertebral Bone; assay type: functional
[30] = system: Rattus norvegicus; assay: Derived trabecular no measured using micro Computed Tomography(CT) after a dose of 6000 ug/kg in Vertebral Bone; assay type: functional, Trabecula
How it was run: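 Micro-CT of the fifth lumbar vertebra, measuring cancellous bone volume and architecture. Rats were 6 months old, OVX 60 days before treatment, then dosed daily for 60 days. Test-agent doses were 10–3000 µg/kg, given as a once-daily subcutaneous injection; 6 mg/kg/day was given to the positive-control group. Groups were compared with vehicle by ANOVA plus LSD test.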

[31] = system: Rattus norvegicus; assay: Bone Formation rate/bone measured Histomorphometrically after a dose of 250 ug/kg in proximal tibial metaphysis; assay type: functional
[32] = system: Rattus norvegicus; assay: Derived trabecular thickness measured using micro Computed Tomography(CT) after a dose of 250 ug/kg in Vertebral Bone; assay type: functional, Trabecula

T1 sequence (P43088 whole entry): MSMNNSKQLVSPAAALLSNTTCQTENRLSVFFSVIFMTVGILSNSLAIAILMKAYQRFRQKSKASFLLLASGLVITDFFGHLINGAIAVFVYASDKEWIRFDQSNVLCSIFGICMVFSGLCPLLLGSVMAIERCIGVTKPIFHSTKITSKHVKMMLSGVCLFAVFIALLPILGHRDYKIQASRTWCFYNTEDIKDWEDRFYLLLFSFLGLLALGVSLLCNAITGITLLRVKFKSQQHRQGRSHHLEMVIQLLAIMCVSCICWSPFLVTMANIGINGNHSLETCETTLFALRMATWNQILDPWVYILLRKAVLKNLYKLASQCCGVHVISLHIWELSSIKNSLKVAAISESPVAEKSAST

CCCCC[C@H](O)/C=C/[C@@H]1[C@@H](C/C=C\CCCP(=O)(O)CCCC)[C@@H](O)C[C@H]1O
pKa [1]: 3.36 | IC50 [2]: 6700 nM

CCCCC[C@H](O)/C=C/[C@@H]1[C@@H](C/C=C\CCCP(=O)(O)CC)[C@@H](O)C[C@H]1O
pKa [1]: 3.24 | IC50 [2]: 4100 nM

CCCCC[C@H](O)/C=C/[C@@H]1[C@@H](C/C=C\CCC[PH](=O)O)[C@@H](O)C[C@H]1O
IC50 [3]: > 10000 nM | IC50 [4]: > 10000 nM | pKa [1]: 3.39 | IC50 [5]: > 10000 nM | IC50 [6]: > 10000 nM | IC50 [7]: > 10000 nM | IC50 [8]: > 10000 nM | IC50 [2]: 114 nM | IC50 [9]: > 10000 nM

O=C(O)CCC/C=C\C[C@@H]1[C@@H](/C=C/[C@@H](O)COc2ccccc2)[C@H](O)C[C@@H]1O
EC50 [10]: 510 nM | pKa [1]: 4.77 | EC50 [11]: 186 nM | IC50 [2]: 2 nM | EC50 [12]: 38 nM

CCCCC[C@H](O)/C=C/[C@@H]1[C@@H](C/C=C\CCCP(=O)(O)OCC)[C@@H](O)C[C@H]1O
IC50 [13]: > 10000 nM | pKa [1]: 2.36

CCCCC[C@H](O)/C=C/[C@@H]1[C@@H](C/C=C\CCCP(=O)(O)O)[C@@H](O)C[C@H]1O
IC50 [13]: 1000 nM | pKa [1]: 2.38

CCCCC[C@H](O)/C=C/[C@@H]1[C@@H](C/C=C\CCCP(C)(=O)O)[C@@H](O)C[C@H]1O
pKa [1]: 3.1 | IC50 [2]: 311 nM

NCCCC(O)(P(=O)(O)O)P(=O)(O)O [ALENDRONIC ACID]
Mineral apposition rate [14]: 0.63 µm/day

O=C(O)CCC/C=C\CC1C(O)CC(O)C1/C=C/C(O)COc1cccc(Cl)c1 (centres undefined) [CLOPROSTENOL]
Mineralizing apposition rate [15]: 1.6 µm/day | Activity [16]: 26.44% | Endosteal mineralizing surface [17]: 55.18% | Mineral apposition rate [18]: 1.09 µm/day | Trabecular no. [19]: 1.77 | Periosteal mineralizing surface [20]: 9.91% | Activity [21]: 9.5% | Directly measured thickness [22]: 138 µm | Endosteal eroded surface [23]: 2.22% | Activity [24]: 42.04% | Trabecular thickness [25]: 53.9 | Tissue area [26]: 4.78 mm | Marrow area [27]: 0.7 mm | Activity [28]: 22.99% | Connectivity density [29]: 61.13 mm**-3 | Derived trabecular number [30]: 4.6 mM⁻¹ | Activity [31]: 286.86% | Derived trabecular thickness [32]: 85.8 µm

CCCCC[C@H](O)/C=C/[C@@H]1[C@@H](C/C=C\CCCC(=O)O)[C@@H](O)C[C@H]1O [DINOPROST]
IC50 [4]: > 10000 nM | pKa [1]: 4.77 | IC50 [6]: 220 nM | IC50 [7]: 110 nM | IC50 [8]: > 10000 nM | IC50 [9]: > 10000 nM
